target: T1, 5-hydroxytryptamine receptor 7 (Homo sapiens, UniProt P34969); assay: Binding affinity towards cloned human 5-hydroxytryptamine 7 receptor was determined in HEK293 cells using [3H]5-CT as radioligand; format: cell-based
T1 sequence (P34969 whole entry): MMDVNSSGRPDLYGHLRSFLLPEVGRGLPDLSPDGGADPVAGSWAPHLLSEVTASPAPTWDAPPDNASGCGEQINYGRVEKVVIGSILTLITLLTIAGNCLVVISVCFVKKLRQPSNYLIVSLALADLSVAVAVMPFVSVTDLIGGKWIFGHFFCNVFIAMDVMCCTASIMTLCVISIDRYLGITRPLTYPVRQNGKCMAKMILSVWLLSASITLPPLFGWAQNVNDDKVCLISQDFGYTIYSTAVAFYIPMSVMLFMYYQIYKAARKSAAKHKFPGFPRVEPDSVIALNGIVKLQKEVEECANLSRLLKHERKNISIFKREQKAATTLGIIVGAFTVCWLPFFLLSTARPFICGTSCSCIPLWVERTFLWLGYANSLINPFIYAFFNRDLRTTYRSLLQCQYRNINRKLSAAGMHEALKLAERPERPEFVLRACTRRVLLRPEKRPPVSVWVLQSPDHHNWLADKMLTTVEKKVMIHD

Structure (SMILES)	Ki
C[C@H]1CCCN(CC[C@@H](C)N(C)S(=O)(=O)c2cccc3ccccc23)C1	631 nM
CC1CCN(CC[C@@H]2CCCCN2S(=O)(=O)c2cccc3ccccc23)CC1	15.8 nM
COc1cccc(S(=O)(=O)N2CCC[C@H]2CCN2CCC(C)CC2)c1	10 nM
CC1CCN(CC[C@@H]2CCCN2S(=O)(=O)c2ccc(Cl)c(Cl)c2)CC1	3.98 nM
C[C@H]1CCCN(CC[C@H](C)N(C)S(=O)(=O)c2cccc3ccccc23)C1	100000 nM
CC1CCN(CC[C@@H](C)N(C)S(=O)(=O)c2cccc3ccccc23)CC1	31.6 nM
CC1CCN(CC[C@@H]2CCCN2S(=O)(=O)c2cccc(Br)c2)CC1	2 nM
C[C@@H]1CCCN(CC[C@H](C)N(C)S(=O)(=O)c2cccc3ccccc23)C1	1580 nM
CC1CCN(CC[C@@H]2CCCN2S(=O)(=O)c2cccc3ccccc23)CC1	10 nM

target: T1, 5-hydroxytryptamine receptor 7; assay: Binding affinity towards human recombinant 5-hydroxytryptamine 7 receptor was determined using [3H]5-CT as radioligand

Structure (SMILES)	Ki
O=C1Nc2cccc3c2C1(CCCCN1CCN(C2CCCCC2)CC1)CCC3 (stereo not drawn)	100000 nM

target: T1, 5-hydroxytryptamine receptor 7; assay: Non-selective inhibitory activity was determined against 5-hydroxytryptamine 7 receptor

Structure (SMILES)	Ki
CC(C)(C)[C@@]1(O)CCN2C[C@@H]3c4ccccc4CCc4cccc(c43)[C@H]2C1	63.1 nM
CCN(CC)C(=O)[C@@H]1C=C2c3cccc4[nH]c(Br)c(c34)C[C@H]2N(C)C1	10 nM
CCC(CO)NC(=O)[C@@H]1C=C2c3cccc4c3c(cn4C)C[C@H]2N(C)C1 (single isomer, unassigned) [METHYSERGIDE]	12.6 nM
CN1CCC(=C2c3ccccc3C=Cc3ccccc32)CC1 [CYPROHEPTADINE]	50.1 nM
CN1C[C@@H](NS(=O)(=O)N(C)C)C[C@@H]2c3cccc4c3c(cn4C)C[C@H]21 [MESULERGINE]	7.94 nM
Cc1nc2sccn2c(=O)c1CCN1CCC(=C(c2ccc(F)cc2)c2ccc(F)cc2)CC1 [RITANSERIN]	15.8 nM

target: T2, 5-hydroxytryptamine receptor 7 (Rattus norvegicus, UniProt P32305); assay: Binding affinity towards 5-hydroxytryptamine receptor 7 on rat hypothalamus membranes using [3H]5-CT as radioligand.; format: tissue-based, Membrane
T2 sequence (P32305 whole entry): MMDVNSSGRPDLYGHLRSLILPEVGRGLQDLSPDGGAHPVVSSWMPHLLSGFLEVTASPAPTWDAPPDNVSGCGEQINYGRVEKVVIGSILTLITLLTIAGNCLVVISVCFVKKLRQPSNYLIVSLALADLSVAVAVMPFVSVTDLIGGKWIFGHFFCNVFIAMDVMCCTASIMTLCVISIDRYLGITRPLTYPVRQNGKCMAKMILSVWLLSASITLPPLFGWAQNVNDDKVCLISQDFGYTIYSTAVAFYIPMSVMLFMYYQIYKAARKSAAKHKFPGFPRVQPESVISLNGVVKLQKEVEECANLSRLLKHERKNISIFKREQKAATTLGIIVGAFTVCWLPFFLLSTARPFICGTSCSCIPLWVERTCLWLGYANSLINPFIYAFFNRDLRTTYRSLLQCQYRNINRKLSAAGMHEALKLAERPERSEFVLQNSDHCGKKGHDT
Procedure, shortened: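 Rat hypothalamus homogenized in ice-cold 50 mM Tris-HCl pH 7.4, spun at 48 000g, washed and preincubated at 37 °C for 10 min. Membranes were resuspended in Tris buffer with 4 mM CaCl2, 1 mg/mL ascorbic acid, 0.01 mM pargyline and 3 μM pindolol, then incubated 120 min at 23 °C with 0.5 nM [3H]-5-CT. Nonspecific binding was set by 10 μM 5-HT. GF/C filtration, scintillation counting. Ki from IC50 via Cheng–Prusoff; 2–4 assays in triplicate.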

Structure (SMILES)	Ki
CN1CCN(CCCCN2c3cccc4cccc(c34)S2(=O)=O)CC1	> 10000 nM
CC1CCN(CCCCCN2c3cccc4cccc(c34)S2(=O)=O)CC1	> 10000 nM
CC1CCN(CCCCN2c3cccc4cccc(c34)S2(=O)=O)CC1	> 10000 nM
O=C1c2cccc3cccc(c23)N1CCCCN1CC=C(c2ccccc2)CC1	> 1000 nM
CC1CCN(CCCCCCN2c3cccc4cccc(c34)S2(=O)=O)CC1	> 10000 nM
O=C1c2cccc3cccc(c23)N1CCCCCCN1CCN(c2ccccc2)CC1	> 1000 nM
O=S1(=O)c2cccc3cccc(c23)N1CCCCCCN1CCN(c2ccccc2)CC1	> 1000 nM
O=C1c2cccc3cccc(c23)N1CN1CCN(c2ccccc2)CC1	> 10000 nM
O=C1c2cccc3cccc(c23)N1CCCCCN1CCN(C2CCCCC2)CC1	> 10000 nM
COc1ccccc1N1CCN(CN2C(=O)c3cccc4cccc2c34)CC1	> 10000 nM
COc1ccccc1N1CCN(CCCCCCN2C(=O)c3cccc4cccc2c34)CC1	> 1000 nM
O=C1c2cccc3cccc(c23)N1CCCCN1CCN(c2ccccc2)CC1	631 nM
O=C1c2cccc3cccc(c23)N1CCCCN1CCN(C2CCCCC2)CC1	> 10000 nM
O=C1c2cccc3cccc(c23)N1CCCCN1CCCCC1	> 10000 nM
CN1CCN(CCCCN2C(=O)c3cccc4cccc2c34)CC1	> 10000 nM
O=S1(=O)c2cccc3cccc(c23)N1CCCCN1CCCCC1	> 10000 nM
CC1CCN(CCCCN2C(=O)c3cccc4cccc2c34)CC1	> 1000 nM
O=S1(=O)c2cccc3cccc(c23)N1CCCCN1CCN(c2ccccc2)CC1	1000 nM
COc1ccccc1N1CCN(CCCN2C(=O)c3cccc4cccc2c34)CC1	398 nM
Cn1ccnc1SCCCCN1C(=O)c2cccc3cccc1c23	> 10000 nM
O=C1c2cccc3cccc(c23)N1CCCCN1CCC(c2ccccc2)CC1	> 1000 nM
O=C1c2cccc3cccc(c23)N1CCCN1CCN(c2ccccc2)CC1	> 10000 nM
O=C1c2cccc3cccc(c23)N1CCCCN1CCC(C2CCCCC2)CC1	> 1000 nM
O=S1(=O)c2cccc3cccc(c23)N1CCCCCN1CCC(C2CCCCC2)CC1	> 10000 nM
O=C1c2cccc3cccc(c23)N1CCCCCN1CC=C(c2ccccc2)CC1	> 1000 nM
CC(C)C1CCN(CCCCCN2C(=O)c3cccc4cccc2c34)CC1	> 1000 nM
O=C1Nc2cccc3c2C1(CCCCN1CC=C(c2ccccc2)CC1)CCC3 (stereo not drawn)	50.1 nM
CC1CCN(CCC2CCCN2S(=O)(=O)c2cccc(O)c2)CC1 (single isomer, unassigned)	31.6 nM
Cc1cccc(S(=O)(=O)N(C)[C@H](C)CCN2CCC(C)CC2)c1 [SB-258719]	79.4 nM

target: T2, 5-hydroxytryptamine receptor 7; assay: Binding affinity towards cloned rat 5-hydroxytryptamine 7 receptor was determined using [3H]5-HT as radioligand

Structure (SMILES)	Ki
Cc1cccc(O)c1-c1cccc2c1-c1cccc3c1[C@@H](C2)N(C)CC3	25.1 nM
Cc1cccc(C#N)c1-c1cccc2c1-c1cccc3c1[C@@H](C2)N(C)CC3	3.98 nM
COc1cccc(OC)c1-c1cccc2c1-c1cccc3c1[C@@H](C2)N(C)CC3	12.6 nM

Reference: ChEMBL document CHEMBL1145937, “Optimization of the pharmacophore model for 5-HT7R antagonism. Design and synthesis of new naphtholactam and naphthosultam derivatives” (J Med Chem, 2003)
